Most compounds without a hit are left out; they make up all but 3.9% or so of the library.
UPR XBP1 act = adaptive UPR (XBP1) activation. activation, % at 20 µM. CHO-XBP1 luciferase reporter, IRE1-XBP1 UPR activation, luminescence; percent of tunicamycin response, DMSO as zero. hit rate 0.33% among 330,000;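 active = versus positive control, 20 µM dose yields 30% or more activation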
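Signal: luciferase luminescence; Assay system: CHO-XBP1 luciferase reporter cells; Amount: one thousand reporter cells per well; Dosing: 20 µM single concentration, DMSO 1%; Benchmarks: high control tunicamycin 10 µg/mL final, low control DMSO vehicle only; Schedule: 6 h compound exposure at 37 °C, 5% CO2; Evaluation: percent activation relative to tunicamycin reference.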
UPR CHOP act = activators of apoptotic arm of unfolded protein response (CHOP); hit rate 0.34% among 330,000; CHO-CHOP luciferase reporter, UPR activation, luminescence; percent of tunicamycin response over DMSO baseline; activation, % at 10 µM;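 active = at 10 µM dose, activation of 40% or more, normalized to positive control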
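System: CHO CHOP reporter cells. Amount: 500 cells per well. Buffer or medium: F12 medium, 10% FBS. Compound dosing: one dose, 10 µM in 0.5% DMSO. Incubation: 6 h compound exposure at 37 °C after overnight seeding. Technique: Steady-Glo luciferase luminescence. Benchmarks: tunicamycin and DMSO controls.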
tim23-1 inh = inhibits growth of tim23-1 mutant yeast; hit rate 1.3% among 330,000; inhibition, % at 20 µM; S. cerevisiae tim23-1 growth, BacTiter-Glo luminescence, 24 h; AID 463212;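 active = growth inhibition of the mutant yeast at or above 50%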;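 note: temperature-sensitive mutant grown at 25 °C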
tim10-1 inh = tim10-1 yeast growth inhibition; inhibition, % at 20 µM; AID 463190; S. cerevisiae tim10-1 ts strain growth, BacTiter-Glo, 24 h; hit rate 2.2% among 330,000;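 active = inhibition of at least 40%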;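 note: mutant grown at 25 °C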
TIM10 inh = inhibits growth of TIM10 yeast strain; S. cerevisiae TIM10 strain growth, BacTiter-Glo luminescence, 24 h; inhibition, % at 10 µM; hit rate 1.4% among 330,000; AID 463195;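 active = inhibition of 40% or more at the single tested concentration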;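 note: wild-type TIM10 isogenic control strain grown at permissive 25 °C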
XBP1 UPR conf = confirmation of adaptive unfolded protein response (XBP1) activators. shares compounds with UPR XBP1 act. CHO-XBP1 IRE1-XBP1 luciferase reporter, luminescence. activation, % at 20 µM. hit rate 63% among 1,000. AID 485299;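 active = reporter signal at least 30% of the positive control's activation in two or more of four replicate wells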
Of the large screens only hits and unclear results are named; the others gave an inactive call (follow-up assays come after a bar, where shown).

CC(C)(C)c1cc(CN2CCN(CCO)CC2)cc(C(C)(C)C)c1O	none
CN=C1SC(CC(=O)Nc2ccc(F)cc2F)C(=O)N1/N=C/c1ccc(OC(F)F)c(OC)c1 (configuration not stated)	UPR XBP1 act 201 | XBP1 UPR conf inactive
COC(=O)c1ccccc1NC(=O)c1ccc(-c2cccc(Cl)c2)o1	UPR XBP1 act 52 | XBP1 UPR conf inactive
Cc1ccc(-c2csc3nc4cc(C(N)=O)ccc4c(=O)n23)cc1	none
CC(C)(C)C(=O)NC(=S)NNC(=O)C(c1ccccc1)c1ccccc1	UPR XBP1 act 43 | XBP1 UPR conf 48
CN(C)CCCn1cnc2c(c1=N)C(c1ccccc1)c1ccc3ccccc3c1O2 (configuration not stated)	UPR XBP1 act 32 | XBP1 UPR conf 127
COC(=O)c1sc(-c2ccccc2)cc1NC(=O)c1ccc(F)cc1	UPR XBP1 act 61 | XBP1 UPR conf inactive
CC(C)c1ccc(/C=C/C(=O)Nc2nc3ccc([N+](=O)[O-])cc3s2)cc1	UPR XBP1 act 50 | XBP1 UPR conf 32
O=C(OCc1nc2ccccc2s1)c1ccc(Br)o1	none
COc1ccccc1N1CCN(Cc2cnc3ccc(Cl)cn23)CC1	none
Cc1cc(NC(=O)CCC(=O)N(CC(=O)NC2CCCC2)c2ccc(C(C)C)cc2)no1	none
CCOC(=O)c1ccc(-c2ccc3c(=O)c4ccccc4n(C)c3c2)cc1F	UPR XBP1 act 100 | XBP1 UPR conf inactive
NC(=O)CSc1nnc(-c2ccccc2F)n1C1CC1	none
Cc1cccc2c1Sc1ccc(Cl)cc1CC2N1CCNCC1 (configuration not stated)	UPR XBP1 act 31 | XBP1 UPR conf 37
CCOC(=O)c1cc(-c2ccccc2)sc1NC(=O)c1ccc(OC)cc1	UPR XBP1 act 151 | XBP1 UPR conf 118
Cc1ccccc1OCC(=O)OCC(=O)c1ccc[nH]1	none
O=[N+]([O-])c1cccc(/C=C/c2ccc3cccc(O)c3n2)c1	UPR XBP1 act 98 | XBP1 UPR conf 158
COc1ccc(C2C(C#N)=C(SC)NC3=C2C(=O)CC(C)(C)C3)cc1 (configuration not stated)	none
COc1ccc(S(=O)(=O)NCC2CCCN(C(=O)CCC(F)(F)F)C2)cc1 (configuration not stated)	none
COc1ccc2oc(-c3ccc(C)c(NC(=O)c4ccc(N5CCOCC5)c([N+](=O)[O-])c4)c3)nc2c1	UPR XBP1 act 119 | XBP1 UPR conf 140
CC1=NOC(=O)/C1=C/c1ccc(N(C)C)cc1	none
CC(Sc1nnc(-c2cccs2)n1-c1ccccc1)C(=O)NCc1ccc2c(c1)OCO2 (configuration not stated)	none
CCOC(=O)C1=C(C)N=c2s/c(=C3/C(=O)Nc4ccccc43)c(=O)n2C1c1ccc(C)cc1 (configuration not stated)	UPR XBP1 act 118 | XBP1 UPR conf 69
CCc1ccc(NC(=O)C(C)Sc2ccc(S(=O)(=O)N3CCN(C)CC3)cn2)cc1 (configuration not stated)	none
COc1ccc(C(C(=O)NC2CCCC2)N(C(=O)c2snc(-c3ccc(F)cc3)c2N)c2cccc(F)c2)cc1 (configuration not stated)	UPR XBP1 act 37 | XBP1 UPR conf inactive
Cc1nc2ccccn2c1C(=O)NNC(=O)Nc1cccc(C(F)(F)F)c1	none
O=C(CCn1c2c(c3ccccc31)CCCC2)NNC(=O)c1ccccc1Cl	UPR XBP1 act 36 | XBP1 UPR conf inactive
COc1ccc(-c2ccc3c(c2)S(=O)(=O)c2cccc(C(=O)NCCOc4ccccc4Cl)c2C3=O)cc1OC	UPR XBP1 act 94 | XBP1 UPR conf 46
c1ccc(SSc2ccccc2)cc1	UPR XBP1 act 49 | XBP1 UPR conf inactive
O=C(c1ccc(F)cc1Cl)N(Cc1ccco1)C1CCS(=O)(=O)C1 (configuration not stated)	none
